Values after ≈ are worked out from the molar mass of the structure shown.
Legend:
[1] = Selectivity index, ratio of CC50 for MDBK cells to EC50 for BVDV NADL infected in MDBK cells assessed as inhibition of progeny infectious viral particle production
[2] = Selectivity index, ratio of CC50 for MDBK cells to EC50 for BVDV NADL infected in MDBK cells assessed as inhibition of viral RNA synthesis
[3] = system: Bovine viral diarrhea virus 1-NADL; assay: Selectivity ratio of EC50 for LZ37-resistant BVDV NADL to EC50 for wild type BVDV NADL; assay type: functional
[4] = system: Bovine viral diarrhea virus 1-NADL; assay: Selectivity ratio of EC50 for AG110-resistant BVDV NADL to EC50 for wild type BVDV NADL; assay type: functional
[5] = system: Bovine viral diarrhea virus 1-NADL; assay: Selectivity ratio of EC50 for BPIP-resistant BVDV NADL to EC50 for wild type BVDV NADL; assay type: functional
[6] = Antiviral activity against LZ37-resistant BVDV NADL assessed as inhibition of viral replication; assay type: functional, Bovine viral diarrhea virus 1-NADL
Outline: (§1)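 MDBK cells were seeded at 5 × 10³/well in MEM-FCS and held 24 h at 37 °C in 5% CO₂. Medium was replaced with 5-fold serial compound dilutions, then BVDV NADL (drug-selected resistant variant) at MOI 2. CPE was read by the MTS method at OD 490 nm, and % CPE was calculated. EC50 is the concentration giving 50% protection from virus-induced CPE, by linear interpolation.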

[7] = Antiviral activity against AG110-resistant BVDV NADL assessed as inhibition of viral replication; assay type: functional, Bovine viral diarrhea virus 1-NADL; outline: as §1
[8] = Antiviral activity against BPIP-resistant BVDV NADL assessed as inhibition of viral replication; assay type: functional, Bovine viral diarrhea virus 1-NADL; outline: as §1
[9] = Selectivity ratio of EC50 for BVDV NADL infected in MDBK cells assessed as inhibition of progeny infectious viral particle production to EC50 for BVDV NADL infected in MDBK cells assessed as inhibition of viral RNA synthesis; assay type: functional, Bovine viral diarrhea virus 1-NADL
[10] = Selectivity index, ratio of CC50 for Huh5-2 cells to EC50 for HCV genotype 1b infected in Huh5-2 cells; set-up: species or system Huh-5-2
Outline: (§2)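 Selectivity index is the ratio of CC50 from the 3-day MTS/PMS proliferation assay to EC50 in the same cell line. For Huh 5-2 the EC50 is from the luciferase replicon assay; for MDBK it is from the MTS CPE assay.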

Hepatitis C virus = assay: Antiviral activity against HCV genotype 1b infected in Huh5-2 cells assessed as inhibition of viral replication after 4 days by luciferase reporter gene assay; assay type: functional, organism-based, Hepacivirus hominis, Huh-5-2; conditions: for EC50: Hepatitis C virus, genotype 1b, Huh-5-2, 96 h
Outline: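 Huh 5-2 cells carrying the HCV subgenomic luciferase replicon were seeded at 5 × 10³/well with compound and incubated 4 days at 37 °C. Medium was removed and luciferase activity quantified. EC50 is the minimum concentration reducing replicon-driven luciferase signal by 50%.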

[11] = Cytotoxicity against human Huh5-2 cells assessed as growth inhibition after 3 days by MTS assay; assay type: cell-based, Huh-5-2
Outline: (§3)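 MDBK or Huh 5-2 cells were seeded at 5 × 10³/well in MEM-FCS, with serial compound dilutions added 24 h later. Cells proliferated 3 days at 37 °C, then metabolic activity was read by MTS/PMS. CC50 is the concentration inhibiting proliferation of exponentially growing cells by 50%, by linear interpolation.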

[12] = Selectivity index, ratio of CC50 for MDBK cells to EC50 for BVDV NADL infected in MDBK cells; outline: as §2
[13] = system: Bovine viral diarrhea virus 1-NADL; assay: Selectivity ratio of EC50 for LZ37-resistant BVDV NADL to EC50 for AG110-resistant BVDV NADL; assay type: functional
[14] = Cytotoxicity against MDBK cells assessed as growth inhibition after 3 days by MTS assay; assay type: cell-based, Bos taurus; conditions: cattle; outline: as §3
[15] = Antiviral activity against BVDV NADL infected in MDBK cells assessed as inhibition of progeny infectious viral particle production; assay type: functional, cell-based, Bovine viral diarrhea virus 1-NADL; conditions: Bovine viral diarrhea virus isolates and strains
[16] = (§4) Antiviral activity against BVDV NADL infected in MDBK cells assessed as inhibition of virus-induced cytopathic effect formation after 5 days by MTS assay; assay type: functional, cell-based, Bovine viral diarrhea virus 1-NADL; conditions: Bovine viral diarrhea virus isolates and strains, 120 h
Outline: (§5)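 MDBK cells were seeded at 5 × 10³/well in MEM-FCS and held 24 h at 37 °C, 5% CO₂. Medium was replaced with 5-fold serial compound dilutions, then BVDV inoculum was added at MOI 2. CPE was read by MTS as OD at 490 nm. EC50 is the concentration giving 50% protection against virus-induced CPE, by linear interpolation.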

MDBK = assay: as §4; assay type: functional, cell-based; conditions: Bovine viral diarrhea virus 1-NADL; outline: as §5
[17] = Antiviral activity against BVDV NADL infected in MDBK cells assessed as inhibition of viral RNA synthesis by RT-qPCR analysis; assay type: functional, cell-based, Bovine viral diarrhea virus 1-NADL; conditions: Bovine viral diarrhea virus isolates and strains

SMILES	Ratio CC50/EC50 [10]	EC50 (Hepatitis C virus) [µg/mL]	CC50 at 72 h [11] [µg/mL]	Ratio CC50/EC50 [12]	CC50 at 72 h [14] [µg/mL]	EC50 [16] [µg/mL]	other results
Fc1ccc(-c2nc3ccc(Sc4ccccc4)cn3c2-c2cccc(-c3ccccc3)c2)cc1	>1	> 106	> 106	>50	> 100	2 (≈ 4.23 µM)	Ratio CC50/EC50 [1]: 19; Ratio CC50/EC50 [2]: 37; Ratio EC50 [3]: 2.2; Ratio EC50 [4]: 0.9; Ratio EC50 [5]: 1.5; EC50 [6]: 8.8 µg/mL (≈ 18.6 µM); EC50 [7]: 3.9 µg/mL (≈ 8.25 µM); EC50 [8]: 6 µg/mL (≈ 12.7 µM); Ratio EC50 [9]: 2; Ratio EC50 [13]: 2; EC50 [15]: 8 µg/mL (≈ 16.9 µM); inhibition (MDBK): Dose-dependent effect; EC50 [17]: 2.7 µg/mL (≈ 5.71 µM)
CC(C)(C)c1nc2ccc(-c3ccsc3)nn2c1-c1cccc(-c2ccoc2)c1	6.3	8.7 (≈ 21.8 µM)	55.1 (≈ 138 µM)	2.7	4.5 (≈ 11.3 µM)	1.7 (≈ 4.26 µM)	
Fc1ccc(-c2nc3ccc(-c4ccsc4)cn3c2-c2cccc(-c3ccccc3)c2)cc1	>1	> 112	> 112	>45	> 33	0.74 (≈ 1.66 µM)	
COc1cccc(-c2nc3ccc(-c4ccsc4)cn3c2-c2cccc(-c3ccccc3)c2)c1	1.6	52.4 (≈ 114 µM)	85.2 (≈ 186 µM)	>6.7	> 100	15 (≈ 32.7 µM)	
CC(C)(C)c1nc2ccc(-c3ccsc3)nn2c1-c1cccc(-c2ccc(O)cc2)c1	3	5 (≈ 11.7 µM)	15 (≈ 35.2 µM)	>7.1	> 100	14.2 (≈ 33.4 µM)	
COc1ccccc1-c1nc2ccc(-c3ccsc3)nn2c1-c1cccc(-c2ccccc2O)c1	>43	4.8 (≈ 10.1 µM)	> 205	12	16.2 (≈ 34.1 µM)	1.36 (≈ 2.86 µM)	inhibition (INH) (Hepatitis C virus): 60%
COc1ccccc1-c1cccc(-c2c(-c3ccc(F)cc3)nc3ccccn23)c1	2.8	10.7 (≈ 27.1 µM)	29.7 (≈ 75.3 µM)	3.2	8.5 (≈ 21.5 µM)	2.7 (≈ 6.84 µM)	
Fc1ccc(-c2nc3ccc(-c4ccsc4)nn3c2-c2cccc(-c3ccccc3)c2)cc1	1.2	11.2 (≈ 25 µM)	13.4 (≈ 29.9 µM)	8	13 (≈ 29 µM)	1.7 (≈ 3.8 µM)	
Fc1ccc(-c2nc3ccc(N4CCOCC4)cn3c2-c2cccc(-c3ccccc3)c2)cc1	1.7	6.7 (≈ 14.9 µM)	11.1 (≈ 24.7 µM)	>1	> 50	> 50	
COc1ccc(-c2nc3ccc(-c4ccsc4)cn3c2-c2cccc(-c3ccccc3)c2)cc1	>1.9	56.8 (≈ 124 µM)	> 109	>4.4	> 100	22.7 (≈ 49.5 µM)	
Fc1ccc(-c2nc3ccccn3c2-c2cccc(-c3ccsc3)c2)cc1	5.1	11.1 (≈ 30 µM)	56.7 (≈ 153 µM)	3	7 (≈ 18.9 µM)	2.3 (≈ 6.21 µM)	
Fc1ccc(-c2nc3ccc(-c4ccccc4)nn3c2-c2cccc(-c3ccccc3)c2)cc1	1.4	11.3 (≈ 25.6 µM)	15.9 (≈ 36 µM)	20	25 (≈ 56.6 µM)	1.23 (≈ 2.79 µM)	
COc1ccccc1-c1nc2ccccn2c1-c1cccc(-c2ccc(O)cc2)c1	2.3	18.8 (≈ 47.9 µM)	43.8 (≈ 112 µM)	>5.6	> 100	17.7 (≈ 45.1 µM)	
CC(C)(C)c1nc2ccc(-c3ccsc3)nn2c1-c1cccc(-c2ccccc2)c1	2.8	22.7 (≈ 55.4 µM)	63.2 (≈ 154 µM)	>2.6	> 100	37.9 (≈ 92.5 µM)	
Fc1ccc(-c2cccc(-c3c(-c4ccc(F)cc4)nc4ccccn34)c2)cc1	5.3	10.3 (≈ 26.9 µM)	54.5 (≈ 143 µM)	1.4	5.4 (≈ 14.1 µM)	3.9 (≈ 10.2 µM)	
CC(C)(C)c1nc2ccc(-c3ccsc3)nn2c1-c1cccc(-c2cccc(O)c2)c1	5.2	3.9 (≈ 9.16 µM)	20 (≈ 47 µM)	>26.7	> 100	3.7 (≈ 8.69 µM)	
COc1ccccc1-c1nc2ccc(-c3ccsc3)cn2c1-c1cccc(-c2ccccc2)c1	3.3	17.5 (≈ 38.2 µM)	56.8 (≈ 124 µM)	>1.5	> 100	68.6 (≈ 150 µM)	

Source: ChEMBL document CHEMBL2390820, “3-Biphenylimidazo[1,2-a]pyridines or [1,2-b]pyridazines and analogues, novel Flaviviridae inhibitors” (Eur J Med Chem, 2013)
